ASAP1 inh: inhibitors of human ASAP1 ArfGAP activity; Q9ULH1; ASAP1-stimulated ARF1 GTP hydrolysis, GDP FP detection; inhibition, % at 16.5 µM; hit rate 0.19% among 360,000; AID 624377; in the data active = inhibition above about 25%;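 also: 0% = vehicle with enzyme and substrate and 100% = no enzyme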
Target sequence (Q9ULH1 325-724 limits assumed): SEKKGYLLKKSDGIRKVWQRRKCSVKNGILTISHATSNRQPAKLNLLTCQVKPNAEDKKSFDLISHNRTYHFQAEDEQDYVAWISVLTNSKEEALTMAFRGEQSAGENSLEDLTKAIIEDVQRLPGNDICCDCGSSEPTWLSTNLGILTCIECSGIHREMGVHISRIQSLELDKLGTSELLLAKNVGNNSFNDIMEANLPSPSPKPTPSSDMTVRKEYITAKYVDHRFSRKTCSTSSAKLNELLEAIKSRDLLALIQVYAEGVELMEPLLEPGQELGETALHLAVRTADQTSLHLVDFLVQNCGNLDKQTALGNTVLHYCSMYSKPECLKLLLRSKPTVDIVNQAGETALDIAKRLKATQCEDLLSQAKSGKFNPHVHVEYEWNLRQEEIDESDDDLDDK
LEDGF integ inh: blocks HIV-1 LEDGF/p75-dependent DNA integration; hit rate 0.64% among 370,000; TR-FRET IN-LEDGF/p75 DNA integration, Eu/Cy5; inhibition, % at 3.7 µM;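 active = inhibition above the screen-wide mean plus 3 SD, cut at about 13% in these data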;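 also: signal is the Cy5 over europium emission ratio at 671 and 618 nm; 0% = plate median of compound wells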
TCR CD3 inh: human TCR-CD3 binding inhibition | inhibition, % at 9.4 µM | TAMRA-labeled TCR probe fluorescence, biochemical | AID 651800 | hit rate 0.37% among 360,000; in the data active = inhibition above about 19%;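 also: recombinant mutant TCR 2C K166C tagged with TAMRA read by polarization; 0% = receptor in buffer alone and 100% = receptor with positive control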
MBD2 inh: inhibitors of human MBD2 binding to methylated oligonucleotide. TR-FRET. inhibition, % at 4.4 µM. hit rate 0.31% among 370,000; in the data active = inhibition above about 13%
UHRF1 binding: UHRF1 methyl-DNA binding inhibition; Q96T88; inhibition, % at 4.4 µM; UHRF1 binding to methylated oligo, TR-FRET; AID 687016; hit rate 0.75% among 370,000; in the data active = inhibition above about 21%;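 also: UHRF1 SRA domain binding a hemimethylated CpG hairpin DNA probe; 0% = median of test compound wells and 100% = reference inhibitor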
ARFGAP1 inh: rat ARFGAP1 inhibition; Q62848; Arfgap1-stimulated ARF1 GTP hydrolysis, GDP FP detection; inhibition, % at 16.5 µM; hit rate 0.26% among 360,000; AID 651572;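 active = inhibition above a per-plate limit, mean inhibition of low control wells plus 3 SD, cut at about 25% in these data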;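 also: 0% = DMSO wells with enzyme and 100% = wells lacking Arfgap1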
Target sequence (Q62848 1-136 limits assumed): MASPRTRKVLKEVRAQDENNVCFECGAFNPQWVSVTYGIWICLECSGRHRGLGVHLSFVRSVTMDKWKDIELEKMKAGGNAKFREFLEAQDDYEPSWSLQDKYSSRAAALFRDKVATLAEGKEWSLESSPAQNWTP
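Assay system: Rat Arfgap1 GAP domain (His6, aa 1-136), purified enzyme | Buffer or medium: HEPES 25 mM pH 7.5, NaCl 150 mM, MgCl2, DTT | Schedule: GTP hydrolysis reaction 2 h at 25 °C | Signal: FP of antibody-bound GDP Alexa 633 tracer, ex 620/em 688 nm | Measure: Percent inhibition of Arfgap1-stimulated GTP hydrolysis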
IN multimer up: counter-screen for LEDGF/p75 integration inhibitors: HIV-1 integrase multimerization activators. shares compounds with LEDGF integ inh. TR-FRET HIV-1 integrase multimerization, biochemical. activation, % at 7.7 µM. hit rate 17% among 2,000. AID 1053131; in the data active = activation above about 8.9%
TR-FRET interf: counter-screen for LEDGF/p75 integration inhibitors: TR-FRET optical interference | shares compounds with LEDGF integ inh | TR-FRET optical interference counterscreen, HIV-1 IN multimerization | inhibition, % at 7.7 µM | 2,000 tested, under 10 active | AID 1053135;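 active = inhibition above the mean over all tested compounds plus 3 SD, which no compound reached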;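 also: 0% = integrase with antibodies and DMSO and 100% = antibodies without integrase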
LEDGF integ conf: LEDGF/p75-dependent HIV-1 integration inhibition, confirmation; shares compounds with LEDGF integ inh; TR-FRET LEDGF/p75-dependent HIV-1 integration, biochemical; inhibition, % at 3.7 µM; hit rate 36% among 2,000; AID 1053136; in the data active = inhibition above about 14%
Numbers without * were called inactive; x = not tested or not shown. An excerpt weighted towards active compounds, which were near 2% of everything screened.

SMILES | ASAP1 inh | LEDGF integ inh | TCR CD3 inh | MBD2 inh | UHRF1 binding | ARFGAP1 inh | IN multimer up | TR-FRET interf | LEDGF integ conf
O=C(Nc1ccc(Cl)cc1)OC1CCC12CCC(c1ccccc1)CC2 (stereo not given) | x | 3 | x | -4 | -2 | x | x | x | x
O=C(Nc1ccccc1N1CCCC1)c1cc(Cl)ccc1Cl | 6 | -2 | 3 | -2 | -1 | -2 | x | x | x
C=CCn1cnc2c(NCc3ccccc3)ncnc21 | 1 | 89* | 1 | 2 | -1 | -4 | 1 | -4 | 0
O=C1c2oc3ccccc3c(=O)c2C(c2cccc(O)c2)N1CCCN1CCOCC1 (stereo not given) | 7 | 4 | 7 | -4 | -1 | 1 | x | x | x
O=c1cc(-c2ccccc2)[nH]n1-c1ccccc1 | 5 | 37* | 4 | 7 | 16 | 7 | 1 | -5 | -1
Cc1ccc2nc(SCC(=O)NC3CCCC3)nc(=O)n2c1 | 14 | 6 | -1 | -3 | 1 | 16 | x | x | x
COc1cc(NS(=O)(=O)c2ccc(NC(=S)NC(=O)c3ccc(F)c(F)c3)cc2)nc(OC)n1 | 10 | -2 | -2 | 3 | 2 | 7 | x | x | x
C=CCN(CC=C)C(=S)NC(=O)c1ccc(C)c(Br)c1 | -7 | 25* | -2 | -1 | 0 | 6 | 0 | 1 | 33*
COC(=O)c1cccc(NC(=O)Cn2nnc3ccccc32)c1 | 3 | 19* | 4 | -1 | 3 | -13 | 1 | -5 | -1
O=C(COC(=O)/C=C/c1ccco1)Nc1cc(S(=O)(=O)N2CCOCC2)ccc1Cl | -18 | 15* | -3 | 2 | 17 | -2 | 1 | -6 | -13
O=[N+]([O-])c1cccc(COc2ccc(CO)cc2)c1 | -11 | -2 | 7 | -1 | -2 | -2 | x | x | x
COc1ccc(NC(=O)Nc2ccc(O)c3ccccc23)cc1 | 2 | 15* | 4 | -8 | 1 | 6 | 7 | -24 | 8
Cn1nnc(NC(=O)c2ccc([N+](=O)[O-])cc2Cl)n1 | 4 | 51* | -2 | 2 | 0 | -2 | 1 | -3 | -6
COc1ccc(/C(O)=C2\C(=O)C(=O)N(Cc3ccco3)C2c2cc(OC)ccc2OC)cc1 (stereo not given) | 1 | 1 | 2 | -1 | -7 | -16 | x | x | x
CCC(=O)N1CCc2cc(Br)c(S(=O)(=O)N3CCCC(C(=O)NC(C)(C)C)C3)cc21 (stereo not given) | x | 0 | x | 5 | 1 | x | x | x | x
Oc1ccc2ccccc2c1C=Nc1ccc(N2CCOCC2)cc1 | -9 | 28* | -5 | -15 | -5 | 0 | 2 | -9 | -1
COc1ccc(OC)c(CNC(=O)CCNC(=O)Cn2ccc3ccccc3c2=O)c1 | 5 | 47* | 2 | -2 | 3 | 11 | -1 | 4 | 3
CCSc1oc(-c2ccco2)nc1S(=O)(=O)c1ccc(C)cc1 | 0 | 0 | -4 | 1 | -4 | 10 | x | x | x
O=C(NCc1ccco1)c1cc2ccc(O)cc2oc1=O | 11 | 30* | 9 | -2 | 8 | 2 | 20* | -99 | 19*
O=C(Nc1ccc(C(F)(F)F)cc1)OC1CC2CC1[C@H]1CCCCN1C2 (stereo not given in full) | x | 3 | x | 0 | -2 | x | x | x | x
COc1cc(C(=O)c2nccc3cc(OC)c(OC)cc23)c([N+](=O)[O-])cc1OC | 11 | 33* | 3 | -2 | 28* | 0 | 0 | 1 | 45*
C=CCN(CC=C)C(=S)NC(=O)c1ccc(-c2ccccc2)cc1 | -16 | 23* | 1 | 2 | -5 | 2 | 0 | 0 | 17*
O=C(CSc1nc2ccccc2o1)NC(=O)NCc1ccccc1 | -2 | 29* | 0 | 0 | 3 | 1 | 1 | -4 | 0
Cc1[nH]n(-c2ccccc2)c(=O)c1C(C[N+](=O)[O-])c1ccccc1Cl (stereo not given) | -5 | -3 | 12 | -8 | -8 | 3 | x | x | x
CCOc1ccc(NC(=S)N2c3ccccc3CC2C)cc1 (stereo not given) | -13 | -3 | -4 | -1 | 5 | -1 | x | x | x
SMILES | ASAP1 inh | LEDGF integ inh | TCR CD3 inh | MBD2 inh | UHRF1 binding | ARFGAP1 inh | IN multimer up | TR-FRET interf | LEDGF integ conf
CCCCn1c(NC(=O)c2ccccc2Cl)c(C#N)c2nc3ccccc3nc21 | 21 | 6 | -2 | -8 | 5 | 8 | x | x | x
Cc1cccc(NC(=O)CCN2CCN(C)CC2)c1 | 6 | -3 | 6 | 1 | 0 | -5 | x | x | x
Cc1ccc(S(=O)(=O)NC(=O)C2(C)CCN2C(=O)C2CCCCC2)nc1 (stereo not given) | -5 | 6 | -3 | 5 | -1 | -10 | x | x | x
CC(CCc1ccccc1)NC(=O)COC(=O)c1ccc([N+](=O)[O-])cc1 (stereo not given) | 0 | -4 | -6 | -2 | 0 | 0 | x | x | x
Nc1ccc(N2CCN(CCCCN3C(=O)C4CCCN4C3=O)CC2)cc1 (stereo not given) | 4 | 22* | 18 | 7 | 10 | -6 | -2 | 12 | -4
Cc1ccc2nsnc2c1NC(=O)c1sc2ccccc2c1Cl | -9 | 25* | 1 | 3 | 2 | 6 | 4 | -13 | 1
COc1cc(-c2[nH]nc3c2C(c2ccco2)C(C#N)=C(N)O3)cc(OC)c1OC (stereo not given) | 6 | 16* | -6 | 1 | 6 | 2 | 2 | -9 | 8
CCN(CC)C(=O)C1=C(C)N(Cc2ccc(C(C)(C)C)cc2)C(=O)C(CC(=O)NC(c2ccccc2)c2ccccc2)C1 (stereo not given) | 5 | 70* | -10 | -3 | 1 | -9 | 1 | -5 | -10
O=c1oc(/C=C/c2ccco2)nc2sc3c(c12)CCC3 | 6 | 25* | 8 | 12 | 40* | -5 | 1 | -4 | 2
CN(CCC#N)C(=O)COC(=O)/C=C/c1cccs1 | 9 | -7 | -4 | 7 | 4 | -2 | x | x | x
CCOC(=O)C1CCCN(C(=O)CN2C(=O)NC(C)(c3ccc4ccccc4c3)C2=O)C1 (stereo not given) | 2 | 1 | -6 | 4 | 3 | 2 | x | x | x
Cc1ccc(Sc2ncccc2C(=O)NC2CCCCCC2)cc1C | -6 | 0 | -2 | -6 | 1 | 5 | x | x | x
